A selection: hits, their analogues and other compounds. The true share with any hit is near 3.8%.
NS3 helicase inh = inhibitors of Hepatitis C virus NS3 helicase; NS3 helicase DNA unwinding, Cy5 molecular beacon fluorescence; AID 1800; inhibition, % at 10.9 µM; 290,000 compounds, 0.56% hits;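 active = inhibition above the mean of all tested compounds plus 3 SD, set per campaign, cut at about 35% in these data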
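System: Hepatitis C virus NS3 helicase domain fragment enzyme | Reagent: Annealed dual-labelled DNA beacon duplex, ATP-started | Compound dosing: 10.9 µM single point, 0.8% DMSO | Incubation: 1 h reaction at 25 °C, ATP-initiated | Technique: Cy5 fluorescence | Evaluation: Percent inhibition from t60/t0 fluorescence ratio | Benchmarks: Low DMSO, high thioflavine S at 110 µM | Replication: Singlicate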
Hep lipid drop = modulators of hepatic lipid droplet formation | AML12 mouse hepatocytes, oleate lipid droplets, BODIPY imaging | inhibition, % at 6.5 µM | 240,000 compounds, 0.4% hits;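 active = lipid droplet intensity inhibited by at least 50%, with more than 500 cells counted; inconclusive = wells with under 300 cells, treated as cytotoxic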
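Assay system: AML12 hepatocytes (mouse); Probe or stimulus: oleic acid at 100 µM to induce lipid droplet formation; Dosing: compound at 6.5 µM only; Schedule: compound with oleate, overnight; Detection: fluorescence imaging, 20x objective, two fields per well; Measure: % inhibition of lipid droplet signal.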
HSF1 inh = HSF1 inhibition. NIH3T3-HGL HSE-luciferase, MG132-induced, luminescence 8 h; stronger effect = lower value. activity change, negative = inhibition, % at 7.5 µM (by protocol). 300,000 compounds, 0.77% hits;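 active = more than half of replicate wells show activity change below -50%, luminescence cut by over half; inconclusive = some wells, but at most half, below -50%; inactive = no replicate well below -50%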;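 also: luciferase reports HSF-1 transcriptional activity via heat shock element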
HSP90 refold inh = HSP90 refolding inhibition in rabbit reticulocyte lysate; luciferase refolding luminescence, 3 h; inhibition, % at 5.6 µM; 290,000 compounds, 0.91% hits; AID 1789;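 active = inhibition above the screen-wide mean plus 3 SD, computed separately per campaign, cut at about 16% in these data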;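 also: inhibitors lower the luminescence because luciferase stays unfolded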
HSF-1 act = increases HSF-1 driven luciferase reporter signal | activation, % at 9 µM | 300,000 compounds, 1.7% hits | NIH3T3-HGL HSF-1 luciferase reporter, MG132, 8 h; 100% = twice DMSO control signal | AID 504408;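 active = mean replicate activation of at least 50% with a set share of replicates each reaching 50%; inconclusive = only one of those two conditions met; inactive = mean below 50% and too few replicates reaching it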
Hits are given with their value; . = inactive; ? = inconclusive; / = no result shown.

SMILES	NS3 helicase inh	Hep lipid drop	HSF1 inh	HSP90 refold inh	HSF-1 act
O=C(C1CCN(c2nnc(N3CCCC3=O)s2)CC1)N1CCN(Cc2ccc3c(c2)OCO3)CC1	.	.	/	33.4	/
CCCCN(Cc1cc2cc(OC)ccc2[nH]c1=O)C(=O)c1ccco1	.	.	.	.	76.5
COc1ccc(S(=O)(=O)NC(C)CCc2ccccc2)cc1 (centres undefined)	.	.	.	.	.
O=C(NCc1ccccn1)c1cccc([N+](=O)[O-])c1	.	/	.	.	62
O=C(OCN1C(=O)c2ccccc2C1=O)c1ccc(Cl)nc1	.	.	.	.	.
CCOc1ccc(OCc2cccc(C(=O)O)c2)cc1	/	/	-93	/	.
COc1ccc(Nc2ccc3c(c2)=NC2(CCCCC2)[N+]=3[O-])cc1	.	/	.	.	79
Nc1nc(Nc2cccc(F)c2)nc(NCc2ccco2)c1[N+](=O)[O-]	.	.	.	.	54
CC1(C)CC(=O)C(=Cc2cn(-c3ccccc3)nc2-c2ccccc2)C(=O)C1	/	/	.	/	147
CCOc1ccc(-c2nc(CSCC(=O)NCc3ccco3)c(C)o2)cc1	.	.	-72	.	.
CCN(CC)CC(=O)Nn1c(C)nc2c(ncn2-c2ccccc2)c1=O	.	.	.	.	.
CC1=NN(C(N)=S)C(=O)C1N=Nc1ccccc1C (centres undefined)	.	.	.	.	.
NC(=S)NN=C1c2cc(OCCN3CCOCC3)ccc2-c2ccc(OCCN3CCOCC3)cc21	.	.	.	.	.
O=C(N=Nc1c(O)[nH]c2ccccc12)c1cccs1	.	.	.	.	76
Clc1ccc(OCc2nc3ccccc3[nH]2)cc1	.	.	.	.	77
Cc1ccc(S/C=C\C(=O)c2ccccc2)cc1	.	.	.	.	118
Cc1cccc(C)c1NC(=O)COC(=O)c1cccc2c1C(=O)c1ccccc1C2=O	.	.	.	.	82
Cc1ccccc1C(=O)NNC(=O)c1cccc(Br)c1	.	.	.	.	.
COc1cc(SC)ccc1C(=O)NCCOc1ccc(F)cc1	.	.	.	.	68
Cc1ccc(-n2ncc3c(NCc4ccc5c(c4)OCO5)ncnc32)c(C)c1	.	.	-55	.	.
CCOC(=O)C1CCN(c2c(Nc3ccc4c(c3)OCCO4)c(=O)c2=O)CC1	.	.	-53.6	.	.
O=C(NCC1CCN(S(=O)(=O)c2ccccc2)CC1)Nc1ccccc1	.	.	.	.	.
CCOC(=O)c1c(-c2ccc(C)cc2)cn2ccccc12	.	/	.	.	78
O=C(CNc1cccc2ccccc12)N/N=C/c1ccc([N+](=O)[O-])cc1	.	.	.	.	77
O=C(O)CCC(=O)Nc1cccc(-c2nc3ccccc3o2)c1	.	.	.	.	.
SMILES	NS3 helicase inh	Hep lipid drop	HSF1 inh	HSP90 refold inh	HSF-1 act
O=C(OCn1ncc(Cl)c(Cl)c1=O)c1ccc(F)cc1	.	/	-94	.	.
CCc1nccn1C(=O)c1cnn2c(C(F)F)cc(-c3ccccc3)nc12	.	/	-88.2	.	.
NC(=O)c1ccc[n+](CC(=O)OCCC23CC4CC(CC(C4)C2)C3)c1	.	/	-70	.	.
CCCNC(=O)c1noc2c1CCc1cc(OC)ccc1-2	.	.	.	.	66.7
CCCC12CN3CC(C)(CN(C1)C3c1ccc3c(c1)OCO3)C2=O (centres undefined)	.	.	.	.	66.1
COc1ccc(CCN2CC(C(=O)Nc3ccc(S(C)(=O)=O)cc3)CC2=O)cc1OC (centres undefined)	/	/	.	/	.
COc1ccc(S(=O)(=O)Nc2cc3c4c(oc3c3ccccc23)CC(C)(C)CC4=O)cc1	.	/	.	.	.
COc1ccc(-c2nn(CCC(=O)O)cc2CCC(=O)O)cc1	.	/	.	.	.
C/C=C/c1ccc(OCC(=O)O)c(OC)c1	.	.	.	.	.
Cc1nn(C)cc1/C=N/NC(=O)CSc1ccccn1	.	.	.	.	.
CCOC(=O)c1ccc(NC(=O)CCS(=O)(=O)c2ccc(Br)s2)cc1	.	.	.	.	116.6
O=C1C=C(c2ccccc2)CC(/C=C/c2ccccc2)C1 (centres undefined)	.	/	.	.	98
COc1ccc2c(c1)CCc1c(C(=O)NCC(C)C)noc1-2	.	.	.	.	58.1

Screening results (PubChem BioAssay)
